Test results as given in ChEMBL document CHEMBL3769384, “Discovery of Tetrahydropyrazolopyridine as Sphingosine 1-Phosphate Receptor 3 (S1P3)-Sparing S1P1 Agonists Active at Low Oral Doses” (J Med Chem, 2016).
Activity calls are given as the source filed them. No cut-off for these calls is given here.

Columns and labels:
[1] = test system: Rattus norvegicus; experiment: Lymphopenia activity in Lewis rat at 1 mg/kg, po measured after 2 to 4 hrs; format: functional, organism-based
[2] = Lipophilicity, log D of the compound at pH 7.4 by chromatography; format: physicochemical; details: buffer
[3] = biological target: T1, Sphingosine 1-phosphate receptor 1 (Homo sapiens, UniProt P21453); experiment: Agonist activity at human S1P1 receptor expressed in RH7777 cells by [35S]GTP-gammaS accumulation assay; format: cell-based
T1 sequence (P21453 whole entry): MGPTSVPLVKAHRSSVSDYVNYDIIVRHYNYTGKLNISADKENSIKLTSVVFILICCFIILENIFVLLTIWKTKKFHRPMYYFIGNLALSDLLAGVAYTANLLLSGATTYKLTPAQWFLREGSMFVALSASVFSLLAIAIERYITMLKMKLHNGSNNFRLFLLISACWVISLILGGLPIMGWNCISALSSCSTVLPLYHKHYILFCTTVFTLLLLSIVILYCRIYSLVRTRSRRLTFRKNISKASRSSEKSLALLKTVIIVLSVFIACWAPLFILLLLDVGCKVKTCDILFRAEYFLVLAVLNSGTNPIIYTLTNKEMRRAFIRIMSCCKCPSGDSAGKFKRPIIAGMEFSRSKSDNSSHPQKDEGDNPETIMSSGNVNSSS
Summary of the method: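 RH7777 S1P1 membranes (1.5 µg/well) precoupled 30 min on ice to WGA SPA beads in 20 mM HEPES, 10 mM MgCl2, 100 mM NaCl, pH 7.4, with 10 µM GDP and 90 µg/mL saponin (final). 0.5 nM [35S]GTPγS final added to compound; plates read immediately by scintillation proximity.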

[4] = biological target: Sphingosine 1-phosphate receptor 3 (Homo sapiens, UniProt Q99500); experiment: Agonist activity at human S1P3 receptor expressed in RBL cells by [35S]GTP-gammaS accumulation assay; format: cell-based
Chain of Sphingosine 1-phosphate receptor 3 (Q99500 whole entry): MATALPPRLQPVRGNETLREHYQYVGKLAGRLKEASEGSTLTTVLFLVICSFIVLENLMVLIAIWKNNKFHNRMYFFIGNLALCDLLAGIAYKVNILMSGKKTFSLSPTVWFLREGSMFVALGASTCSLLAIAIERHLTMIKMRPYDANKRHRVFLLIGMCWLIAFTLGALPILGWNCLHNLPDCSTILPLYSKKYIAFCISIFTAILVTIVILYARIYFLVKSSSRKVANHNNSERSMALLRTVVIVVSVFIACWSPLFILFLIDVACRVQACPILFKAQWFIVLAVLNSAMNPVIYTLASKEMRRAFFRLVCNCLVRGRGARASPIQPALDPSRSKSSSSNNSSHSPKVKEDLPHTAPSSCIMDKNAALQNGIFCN
Summary of the method: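 Sucrose-gradient-purified RBL S1P3 membranes (0.44 µg/well) precoupled 30 min on ice to WGA SPA beads with 2 µg/well saponin in HEPES/MgCl2/NaCl buffer pH 7.4. 5 µM GDP final and 0.3 nM [35S]GTPγS final added, then dispensed onto compound in DMSO. Read by scintillation proximity after 3 h at room temperature.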

[5] = biological target: T1, Sphingosine 1-phosphate receptor 1; experiment: Agonist activity at human S1P1 receptor expressed in CHO-K1 EDG1 cells by beta-arrestin recruitment assay; format: cell-based
Summary of the method: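 CHO-K1 cells stably expressing beta-arrestin 2 and S1P1 fused to complementing beta-galactosidase fragments; grown to 80% confluency, harvested enzyme-free, resuspended in HEPES/BSA assay buffer pH 7.4. Cells at 1x10^4/well added to compound in DMSO, 90 min at 37°C/5% CO2, then 15 min at room temperature; chemiluminescent detection mix 60 min at room temperature, luminescence read.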

[6] = test system: Rattus norvegicus; experiment: Lymphopenia activity in Lewis rat at 0.3 mg/kg, po measured after 24 hrs; format: functional, organism-based
Summary of the method: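 Male Lewis rats (300-350 g) bled by venepuncture the day before dosing. Compound given orally at 0.1-3 mg/kg, or vehicle (1% methylcellulose, 4 mL/kg). Blood taken 0.25-54 h post-dose and lymphocytes counted on an automatic haematology analyser.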

[7] = biological target: Sphingosine 1-phosphate receptor 2 (Homo sapiens, UniProt O95136); experiment: Agonist activity at human S1P2 receptor expressed in Saccharomyces cerevisiae after 24 hrs by reporter gene assay
Chain of Sphingosine 1-phosphate receptor 2 (O95136 whole entry): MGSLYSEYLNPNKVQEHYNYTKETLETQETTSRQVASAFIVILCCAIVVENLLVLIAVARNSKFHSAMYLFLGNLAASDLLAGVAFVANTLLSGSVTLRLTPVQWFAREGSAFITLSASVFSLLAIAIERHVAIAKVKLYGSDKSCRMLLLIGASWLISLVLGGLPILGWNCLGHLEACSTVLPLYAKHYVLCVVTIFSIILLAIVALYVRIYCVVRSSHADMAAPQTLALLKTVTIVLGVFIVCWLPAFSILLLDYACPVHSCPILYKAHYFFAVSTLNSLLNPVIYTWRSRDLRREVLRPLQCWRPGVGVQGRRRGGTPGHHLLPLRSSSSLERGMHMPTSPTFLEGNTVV
Summary of the method: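 S. cerevisiae with integrated S1P2 under the GPD promoter, seeded at 0.02 OD600 in histidine-free minimal medium with 5 mM 3-aminotriazole and 100 µM fluorescein-di-(β-D-glucopyranoside). Agonist-driven growth was read as fluorescein fluorescence (ex 485/em 535 nm) after 24 h at 30°C.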

[8] = biological target: T2, Sphingosine 1-phosphate receptor 4 (Homo sapiens) (UniProt O95977); experiment: Agonist activity at human S1P4 receptor expressed in CHO-K1 cells by aequorin calcium accumulation assay; format: functional, cell-based
T2 sequence (whole entry): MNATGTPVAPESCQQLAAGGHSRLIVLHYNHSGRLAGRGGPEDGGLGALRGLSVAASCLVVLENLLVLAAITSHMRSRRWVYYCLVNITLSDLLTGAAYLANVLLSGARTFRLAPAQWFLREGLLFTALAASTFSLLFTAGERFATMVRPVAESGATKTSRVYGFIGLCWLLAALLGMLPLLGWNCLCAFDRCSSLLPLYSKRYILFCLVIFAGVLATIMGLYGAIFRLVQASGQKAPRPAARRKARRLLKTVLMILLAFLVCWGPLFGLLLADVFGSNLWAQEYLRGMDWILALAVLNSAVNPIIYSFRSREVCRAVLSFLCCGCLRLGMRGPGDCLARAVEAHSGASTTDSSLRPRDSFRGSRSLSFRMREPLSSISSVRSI
Summary of the method: (§1)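 CHO-K1 aequorin lines revived in DMEM F12 with 10% charcoal-stripped FBS, recovered 30 min at 37°C, then loaded 18-24 h at room temperature in the dark with 5 µM coelenterazine at 2.5x10^6 cells/mL. Cells were added at 1x10^5/well to compound, and flash luminescence was recorded immediately.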

[9] = biological target: Sphingosine 1-phosphate receptor 5 (Homo sapiens, UniProt Q9H228); experiment: Agonist activity at human S1P5 receptor expressed in CHO-K1 cells by aequorin calcium accumulation assay; format: functional, cell-based; summary of the method: as §1
Chain of Sphingosine 1-phosphate receptor 5 (Q9H228 whole entry): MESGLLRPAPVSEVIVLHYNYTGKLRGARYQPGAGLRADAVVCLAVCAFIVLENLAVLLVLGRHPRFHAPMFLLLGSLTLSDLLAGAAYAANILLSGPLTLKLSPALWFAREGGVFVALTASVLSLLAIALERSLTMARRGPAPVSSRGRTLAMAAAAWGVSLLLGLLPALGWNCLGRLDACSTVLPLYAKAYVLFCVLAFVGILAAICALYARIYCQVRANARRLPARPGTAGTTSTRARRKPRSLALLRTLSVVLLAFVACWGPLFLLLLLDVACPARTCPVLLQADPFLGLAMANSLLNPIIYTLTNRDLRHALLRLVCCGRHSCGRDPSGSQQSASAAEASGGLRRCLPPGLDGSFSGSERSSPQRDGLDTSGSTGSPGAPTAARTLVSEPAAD

[10] = test system: Rattus norvegicus; experiment: Lymphopenia activity in Lewis rat at 1 mg/kg, po measured after 24 hrs; format: functional, organism-based
[11] = biological target: T1, Sphingosine 1-phosphate receptor 1; experiment: Agonist activity at human S1P1 receptor by receptor internalisation assay
[12] = test system: Rattus norvegicus; experiment: Lymphopenia activity in Lewis rat at 1 mg/kg, po measured at 8 hrs; format: functional, organism-based

SMILES	chromatographic logD [2]	EC50 [3] [nM]	EC50 [4] [nM]	EC50 [5] [nM]	also measured
CC(C)Oc1ccc(-c2nnc(-n3ncc4c3CCN(CCC(=O)O)C4)s2)cc1Cl	3.54	126	20000	50.1	Activity [1]: inactive
Cc1c(-c2nnc(-c3ccc(OC(C)C)c(Cl)c3)s2)cnn1CCC(=O)O	3.16	2510	> 31600	–	–
CC(C)Oc1ccc(-c2nnc(-c3ccccc3)s2)cc1Cl	8.65	251	20000	–	–
Cc1nn(-c2nnc(-c3ccc(OC(C)C)c(Cl)c3)s2)c(C)c1CC(=O)O	3.62	1000	> 31600	1580	–
CC(C)Oc1ccc(-c2nnc(-n3ncc4c3CCNC4)s2)cc1Cl	4.87	398	> 31600	794	–
CC(C)Oc1ccc(-c2nnc(-n3cncn3)s2)cc1Cl	6.18	501	> 31600	–	–
CC(C)Oc1ccc(-c2nnc(NC3CCN(CC(=O)O)CC3)s2)cc1Cl	–	2510	–	–	–
CC(C)Oc1ccc(-c2nnc(N3CCc4cc(CCC(=O)O)ccc43)s2)cc1Cl	–	100	–	–	–
Cc1[nH]ncc1-c1nnc(-c2ccc(OC(C)C)c(Cl)c2)s1	5.45	126	> 31600	–	–
CC(C)Oc1ccc(-c2nnc(N3CCOc4c(CCC(=O)O)cccc43)s2)cc1Cl	–	251	–	–	–
CC(C)Oc1ccc(-c2nnc(-n3cc4c(n3)CCN(CCCC(=O)O)C4)s2)cc1Cl	3.56	12.6	> 31600	5.01	–
CC(C)Oc1ccc(-c2nnc(NCCNCCC(=O)O)s2)cc1Cl	–	> 31600	–	–	–
Cc1c2c(nn1-c1nnc(-c3ccc(OC(C)C)c(Cl)c3)s1)CCNC2	5.32	126	> 31600	158	–
Cc1nc(C)c(-c2nnc(-c3ccc(OC(C)C)c(Cl)c3)s2)s1	7.76	251	> 31600	–	–
CC(C)Oc1ccc(-c2nnc(-n3cc4c(n3)CCNC4)s2)cc1Cl	4.44	631	> 31600	631	–
CC(C)Oc1ccc(-c2nnc(NCCN)s2)cc1Cl	–	> 31600	–	–	–
CC(C)Oc1ccc(-c2nnc(-c3ccnn3C)s2)cc1Cl	7.04	251	> 31600	–	–
CC(C)Oc1ccc(-c2nnc(-n3cc4c(n3)CCN(CCCC(=O)O)C4)s2)cc1C#N	2.87	–	> 31600	6.31	–
CC(C)Oc1ccc(-c2nnc(-c3cnn(CCN4CCOCC4)c3)s2)cc1Cl	5.59	10000	> 31600	–	–

SMILES	chromatographic logD [2]	EC50 [3] [nM]	EC50 [4] [nM]	EC50 [5] [nM]	also measured
Cc1c(-c2noc(-c3ccc(OC(C)C)c(C#N)c3)n2)ccc2c1CCN(CCC(=O)O)C2	3.41	31.6	> 39800	5.01	–
CC(C)Oc1ccc(-c2nnc(-n3cc4c(n3)CCNC4)s2)cc1C#N	3.37	501	> 31600	126	–
Cc1c2c(nn1-c1nnc(-c3ccc(OC(C)C)c(C#N)c3)s1)CCN(CC(=O)O)C2	2.88	–	> 31600	100	–
Cc1c2c(nn1-c1nnc(-c3ccc(OC(C)C)c(Cl)c3)s1)CCN(CCC(=O)O)C2	–	–	–	–	Activity [1]: Active; Emax [5]: 83%; Activity [6]: Active; Emax [7]: 0%; Emax [8]: 7%; Emax [9]: 63%; Activity [10]: Active; Emax [11]: 109%
CC(C)Oc1ccc(-c2nnc(N3CCC(N4CCCC(C(=O)O)C4)CC3)s2)cc1Cl (centres undefined)	–	3980	–	–	–
CC(C)Oc1ccc(-c2nnc(-c3cncn3C)s2)cc1Cl	5.7	63.1	> 31600	–	–
CC(C)Oc1ccc(-c2nnc(Nc3ccc(CC(=O)O)cc3)s2)cc1Cl	–	1260	–	–	–
CCCCCCCCc1ccc(CCC(N)(CO)CO)cc1	–	–	–	–	Activity [1]: Active
CC(C)Oc1ccc(-c2nnc(N3CCNCC3)s2)cc1Cl	–	6310	–	–	–
CC(C)Oc1ccc(-c2nnc(-n3cc4c(n3)CCN(CCC(=O)O)C4)s2)cc1Cl	3.26	12.6	> 31600	3.98	Activity [1]: Active; Activity [10]: inactive
CC(C)Oc1ccc(-c2nnc(-c3ccno3)s2)cc1Cl	6.93	1000	> 31600	–	–
Cc1c2c(nn1-c1nnc(-c3ccc(OC(C)C)c(C#N)c3)s1)CNCC2	4.23	–	> 31600	158	–
CC(C)Oc1ccc(-c2nnc(NC3=CCNCC3)s2)cc1Cl	–	1580	–	–	–
Cc1c2c(nn1-c1nnc(-c3ccc(OC(C)C)c(C#N)c3)s1)CCNC2	3.73	100	> 31600	63.1	–
CC(C)Oc1ccc(-c2nnc(-c3cn[nH]c3)s2)cc1Cl	5	631	> 31600	–	–
CC(C)Oc1ccc(-c2nnc(-c3cnn(CC(=O)O)c3)s2)cc1Cl	2.82	25100	> 31600	–	–
CC(C)Oc1ccc(-c2nnc(-n3cc4c(n3)CCN(CCC(=O)O)C4)s2)cc1C#N	2.58	50.1	> 31600	5.01	Activity [1]: Active; Activity [12]: Active
Cc1c2c(nn1-c1nnc(-c3ccc(OC(C)C)c(C#N)c3)s1)CCN(CCC(=O)O)C2	2.76	15.8	> 31600	3.16	Activity [1]: Active; Activity [12]: Active
Cc1nn(-c2nnc(-c3ccc(OC(C)C)c(Cl)c3)s2)c(C)c1CCC(=O)O	4.3	39.8	> 31600	20	–
